This note sets out measurements from ChEMBL document CHEMBL1250494, “Synthesis of new 3-aryl-4,5-dihydropyrazole-1-carbothioamide derivatives. An investigation on their ability to inhibit monoamine oxidase” (Eur J Med Chem, 2010).

Structures are written as SMILES.

For data set [1], the target named is T1, Amine oxidase [flavin-containing] A (Homo sapiens, UniProt P21397).
T1 sequence (P21397 whole entry): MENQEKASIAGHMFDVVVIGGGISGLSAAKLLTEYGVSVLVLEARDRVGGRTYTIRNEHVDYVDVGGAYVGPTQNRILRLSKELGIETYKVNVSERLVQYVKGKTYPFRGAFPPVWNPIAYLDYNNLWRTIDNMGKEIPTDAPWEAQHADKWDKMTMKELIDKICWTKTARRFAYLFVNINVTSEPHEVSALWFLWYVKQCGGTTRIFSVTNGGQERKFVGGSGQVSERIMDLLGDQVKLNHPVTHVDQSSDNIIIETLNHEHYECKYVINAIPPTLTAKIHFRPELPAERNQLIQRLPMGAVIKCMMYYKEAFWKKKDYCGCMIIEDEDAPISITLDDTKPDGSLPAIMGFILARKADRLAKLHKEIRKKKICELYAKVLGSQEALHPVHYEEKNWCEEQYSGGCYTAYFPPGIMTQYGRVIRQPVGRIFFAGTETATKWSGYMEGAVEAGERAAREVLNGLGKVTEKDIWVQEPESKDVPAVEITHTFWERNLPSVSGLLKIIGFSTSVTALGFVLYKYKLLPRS
In words: Inhibition of human recombinant MAOA expressed in baculovirus infected BTI insect cells assessed as hydrogen peroxide production at 100 uM after 15 mins by Amplex red assay. Particulars: 0.25 h; for inhibition (INH): 100 µM; call rule not given here. The gist of the method:
(§1)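 Recombinant hMAO-A or hMAO-B, in an amount oxidizing 165 pmol p-tyramine/min in controls, preincubated with test drug 15 min at 37 °C in 0.05 M sodium phosphate pH 7.4, dark. Reaction started with 1 U/ml HRP, Amplex Red and 1 mM p-tyramine (final). Resorufin read at ex 545/em 590 nm over 15 min. Background subtracted; vehicle (DMSO) controls. Precipitation limited higher concentrations.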

For data set [2], the target named is T2, Amine oxidase [flavin-containing] B (Homo sapiens, UniProt P27338).
T2 sequence (P27338 whole entry): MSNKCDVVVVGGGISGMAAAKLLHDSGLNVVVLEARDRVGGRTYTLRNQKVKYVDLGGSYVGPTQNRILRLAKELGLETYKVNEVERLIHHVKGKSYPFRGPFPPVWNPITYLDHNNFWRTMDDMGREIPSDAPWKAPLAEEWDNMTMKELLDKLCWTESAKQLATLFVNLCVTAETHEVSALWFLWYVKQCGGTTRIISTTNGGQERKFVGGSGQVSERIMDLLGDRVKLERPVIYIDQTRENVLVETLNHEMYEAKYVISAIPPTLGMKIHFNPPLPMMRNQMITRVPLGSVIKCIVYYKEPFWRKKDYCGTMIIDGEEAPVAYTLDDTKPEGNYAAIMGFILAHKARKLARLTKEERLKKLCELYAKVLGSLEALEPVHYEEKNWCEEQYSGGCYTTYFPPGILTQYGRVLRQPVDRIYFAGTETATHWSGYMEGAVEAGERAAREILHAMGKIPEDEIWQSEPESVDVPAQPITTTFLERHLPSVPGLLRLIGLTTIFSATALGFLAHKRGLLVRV
In words: Inhibition of human recombinant MAOB expressed in baculovirus infected BTI insect cells assessed as hydrogen peroxide production at 100 uM after 15 mins by Amplex red assay. To be noted: 0.25 h; for inhibition (INH): 100 µM. The gist of the method:
as §1

The target in data set [3] is T2, Amine oxidase [flavin-containing] B. In words: biochemical. The data set is classed as cell-based.
The species named for data set [4] is Homo sapiens. In words: Selectivity index, ratio of IC50 for human recombinant MAOA to IC50 for human recombinant MAOB. The gist of the method: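 IC50 values for hMAO-A and hMAO-B came from the Amplex Red/HRP assay, with 1 mM p-tyramine and readings at ex 545/em 590 nm at 37 °C. […] The selectivity index is IC50(MAO-A)/IC50(MAO-B). Where MAO-A was not inhibited, its IC50 was set at the highest concentration tested. Values are mean ± SEM.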

For data set [5], the target named is T2, Amine oxidase [flavin-containing] B. In words: Inhibition of human recombinant MAOB expressed in baculovirus infected BTI insect cells assessed as hydrogen peroxide production at 1 mM after 15 mins by Amplex red assay. To be noted: 0.25 h, 1000 µM. The gist of the method:
as §1

For the compound `Cc1cccc(C2=NN(C(N)=S)CC2)c1`, the “inhibition (INH)” value in data set [1] and in data set [2] was “Not Active” each time.

For orientation: inhibition means the percentage by which the read-out fell short of the control. On to `CC1CN(C(N)=S)N=C1c1ccc(F)cc1` (stereo unspecified), for which the inhibition at 100 µM in data set [1] and in data set [2] was 40% each time.

For orientation: IC50 means the point on the concentration scale where inhibition reaches its midpoint. Read a low IC50 as greater potency in that assay. With `Cc1ccc(C2=NN(C(N)=S)CC2)cc1`, the “inhibition (INH)” value in data set [1] is “Not Active”. Besides, the IC50 in data set [3] amounted to 18.1 µM. In addition, the Selectivity Index in data set [4] was more than 5.51.

Regarding `CC1CN(C(N)=S)N=C1c1ccccc1` (stereo unspecified), in data set [1], the “inhibition (INH)” value was “Not Active”. Besides, in data set [2], the inhibition at 100 µM stood at 40%.

For `CC1CN(C(N)=S)N=C1c1ccc(Cl)cc1` (stereo unspecified), the inhibition at 100 µM in data set [1] and in data set [2] was 40% in each case.

Take `CNC(=S)N1CCC(c2cccc(C)c2)=N1`: the “inhibition (INH)” value in data set [1] is given as “Not Active”. The same compound returned an IC50 in data set [3] of 53.4 µM. Besides, in data set [4], the Selectivity Index is more than 1.87.

As to `CNC(=S)N1CC(C)C(c2ccc(C)cc2)=N1` (stereo unspecified), the inhibition at 100 µM in data set [1] and in data set [2] was 40% in each case.

As for `COc1ccc(C2=NN(C(N)=S)CC2)cc1`, in data set [1], the “inhibition (INH)” value is given as “Not Active”. The concentration for half-maximal inhibition (IC50) in data set [3] is 15.5 µM. The Selectivity Index in data set [4] is more than 6.46.

In the case of `CNC(=S)N1CCC(c2cccs2)=N1`, the “inhibition (INH)” value in data set [1] and in data set [2] was “Not Active” in each case.

`COc1ccc(C2=NN(C(N)=S)CC2C)cc1` (stereo unspecified): the inhibition at 100 µM in data set [1] amounted to 40%. Also, half-maximal inhibition in data set [3] (IC50) was put at 84.6 µM. Besides, the Selectivity Index in data set [4] is more than 1.18.

Consider `CNC(=S)N1CCC(c2ccc(F)cc2)=N1`, for which, in data set [1], the “inhibition (INH)” value is on record as “Not Active”. In data set [3], this compound returned an IC50 of 51 µM. Also, in data set [4], the Selectivity Index is more than 1.96.

Turning to `CNC(=S)N1CC(C)C(c2ccc(OC)cc2)=N1` (stereo unspecified), the “inhibition (INH)” value in data set [1] is reported as “Not Active”. Moreover, half-maximal inhibition in data set [3] (IC50) required 49.4 µM. Moreover, the Selectivity Index in data set [4] is more than 2.02.

As for `CNC(=S)N1CC(C)C(c2ccc(Cl)cc2)=N1` (stereo unspecified), the “inhibition (INH)” value in data set [1] was “Not Active”. Further, in data set [3], the IC50 amounted to 34.8 µM. Further, the Selectivity Index in data set [4] was more than 2.87.

As for `CNC(=S)N1CCC(c2cccc(OC)c2)=N1`, the “inhibition (INH)” value in data set [1] is reported as “Not Active”. In data set [3], this compound displayed an IC50 of 71.3 µM. For the same compound, the Selectivity Index in data set [4] is more than 1.4.

Consider `CNC(=S)N1CCC(c2ccc(OC)cc2)=N1`, for which, in data set [1], the “inhibition (INH)” value was “Not Active”. The compound also showed a half-inhibitory concentration (IC50) in data set [3] of 13.7 µM. In data set [4], the Selectivity Index is more than 7.3.

In the case of `Cc1ccc(C2=NN(C(N)=S)CC2C)cc1` (stereo unspecified), in data set [1], the “inhibition (INH)” value is given as “Not Active”. Besides, in data set [2], the inhibition at 100 µM was found to be 40%.

Consider `CNC(=S)N1CCC(c2ccccc2C)=N1`, for which the “inhibition (INH)” value in data set [1] and in data set [2] was “Not Active” each time.

In the case of `NC(=S)N1CCC(c2ccc(Cl)cc2Cl)=N1`, the “inhibition (INH)” value in data set [1] and in data set [2] was “Not Active” throughout.

For `CNC(=S)N1CCC(c2ccc(C)cc2)=N1`, the inhibition at 100 µM in data set [1] was 40%. The compound further came in with an IC50 in data set [3] of 16.8 µM. Moreover, the Selectivity Index in data set [4] is more than 5.96.

Take `O=C(NCCN1CCOCC1)c1ccc(Cl)cc1` [MOCLOBEMIDE]: the “inhibition (INH)” value in data set [5] is reported as “Not Active”.

With `CNC(=S)N1CC(C)C(c2ccc(F)cc2)=N1` (stereo unspecified), the “inhibition (INH)” value in data set [1] was “Not Active”. Also, in data set [2], the inhibition at 100 µM came to 40%.

Turning to `COc1cccc(C2=NN(C(N)=S)CC2)c1`, the “inhibition (INH)” value in data set [1] and in data set [2] was “Not Active” in each case.

Take `Cc1ccccc1C1=NN(C(N)=S)CC1`: the “inhibition (INH)” value in data set [1] and in data set [2] was “Not Active” each time.

Consider `NC(=S)N1CCC(c2cccs2)=N1`, for which the “inhibition (INH)” value in data set [1] and in data set [2] was “Not Active” throughout.

Consider `NC(=S)N1CCC(c2ccc(F)cc2)=N1`, for which the “inhibition (INH)” value in data set [1] and in data set [2] was “Not Active” throughout.

Turning to `CNC(=S)N1CC(C)C(c2ccccc2)=N1` (stereo unspecified), the “inhibition (INH)” value in data set [1] is reported as “Not Active”. In addition, the inhibition at 100 µM in data set [2] amounted to 40%.
